From ChEMBL document CHEMBL1275429, “Pharmacodynamic characterization of ceftobiprole in experimental pneumonia caused by phenotypically diverse Staphylococcus aureus strains” (Antimicrob Agents Chemother, 2008)
Converted amounts (≈) assume the structure as drawn.

Experiments:
Format in all cases: functional
Staphylococcus aureus [1] = assay: Antimicrobial activity against hospital acquired methicillin-resistant Staphylococcus aureus 56 by broth microdilution method
Outline: (§1)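 Broth microdilution run in triplicate following CLSI guidelines. Isolates were stored at –80°C in double-strength skim milk and subcultured twice on Trypticase soy agar with 5% sheep blood before testing.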

Staphylococcus aureus [2] = assay: Antimicrobial activity against methicillin-susceptible Staphylococcus aureus ATCC 29213 by broth microdilution method; outline: as §1
Staphylococcus aureus [3] = assay: Antimicrobial activity against community acquired methicillin-resistant Staphylococcus aureus 147 by broth microdilution method; outline: as §1
Staphylococcus aureus [4] = assay: Antimicrobial activity against hospital acquired methicillin-resistant Staphylococcus aureus 149 by broth microdilution method; outline: as §1
Staphylococcus aureus [5] = assay: Antimicrobial activity against community acquired methicillin-resistant Staphylococcus aureus 144 by broth microdilution method; outline: as §1
Staphylococcus aureus [6] = assay: Antimicrobial activity against community acquired methicillin-resistant Staphylococcus aureus 146 by broth microdilution method; outline: as §1
Staphylococcus aureus [7] = assay: Antimicrobial activity against methicillin-susceptible Staphylococcus aureus ATCC 25923 by broth microdilution method; outline: as §1
Staphylococcus aureus [8] = assay: Antimicrobial activity against hospital acquired methicillin-resistant Staphylococcus aureus 152 by broth microdilution method; outline: as §1

| Structure (SMILES) | MIC (Staphylococcus aureus [1]) | MIC (Staphylococcus aureus [2]) | MIC (Staphylococcus aureus [3]) | MIC (Staphylococcus aureus [4]) | MIC (Staphylococcus aureus [5]) | MIC (Staphylococcus aureus [6]) | MIC (Staphylococcus aureus [7]) | MIC (Staphylococcus aureus [8]) |
| --- | --- | --- | --- | --- | --- | --- | --- | --- |
| CCC[C@@H]1C[C@@H](C(=O)N[C@@H]([C@H]2O[C@H](SC)[C@H](O)[C@@H](O)[C@H]2O)[C@H](C)Cl)N(C)C1 [CLINDAMYCIN] | 0.25 µg/mL (≈ 0.588 µM) | 0.125 µg/mL (≈ 0.294 µM) | 0.125 µg/mL (≈ 0.294 µM) | 0.125 µg/mL (≈ 0.294 µM) | > 16 µg/mL | 0.25 µg/mL (≈ 0.588 µM) | 0.125 µg/mL (≈ 0.294 µM) | 0.125 µg/mL (≈ 0.294 µM) |
| C[C@H]1COc2c(N3CCN(C)CC3)c(F)cc3c(=O)c(C(=O)O)cn1c23.C[C@H]1COc2c(N3CCN(C)CC3)c(F)cc3c(=O)c(C(=O)O)cn1c23.O [LEVOFLOXACIN] | 0.25 µg/mL | 0.25 µg/mL | 8 µg/mL | 8 µg/mL | 0.5 µg/mL | 8 µg/mL | 0.25 µg/mL | 0.25 µg/mL |
| C[C@H]1c2cccc(O)c2C(=O)C2=C(O)[C@]3(O)C(=O)C(C(N)=O)=C(O)[C@@H](N(C)C)[C@@H]3[C@@H](O)[C@@H]21.O [DOXYCYCLINE] | 8 µg/mL | 0.5 µg/mL | 2 µg/mL | 0.5 µg/mL | 0.5 µg/mL | 2 µg/mL | 0.25 µg/mL | 0.5 µg/mL |
| CC(=O)NC[C@H]1CN(c2ccc(N3CCOCC3)c(F)c2)C(=O)O1 [LINEZOLID] | 8 µg/mL (≈ 23.7 µM) | – | – | – | – | – | – | – |
| CC[C@H]1OC(=O)[C@H](C)[C@@H](O[C@H]2C[C@@](C)(OC)[C@@H](O)[C@H](C)O2)[C@H](C)[C@@H](O[C@@H]2O[C@H](C)C[C@H](N(C)C)[C@H]2O)[C@](C)(O)C[C@@H](C)C(=O)[C@H](C)[C@@H](O)[C@]1(C)O [ERYTHROMYCIN] | 32 µg/mL (≈ 43.6 µM) | 1 µg/mL (≈ 1.36 µM) | > 32 µg/mL | > 32 µg/mL | > 32 µg/mL | > 32 µg/mL | 0.5 µg/mL (≈ 0.681 µM) | 1 µg/mL (≈ 1.36 µM) |
